Laboratory results taken from ChEMBL document CHEMBL1153526, “Design, synthesis, and pharmacological activities of dynorphin A analogues cyclized by ring-closing metathesis” (J Med Chem, 2009).

Biological target: Kappa-type opioid receptor (Rattus norvegicus) (UniProt P34975)
Assay: Agonist activity at rat cloned kappa opioid receptor expressed in CHO cells assessed as inhibition of forskolin-induced cAMP production by scintillation counting relative to Dyn A-(1-13)NH2
Type: functional, cell-based
Details: concentration not given here
Summary of the method: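 CHO cells stably expressing cloned rat κ receptor, washed in F12 and labelled 4 h with [3H]adenine. Then 40 min at 37 °C with 50 μM forskolin, peptidase inhibitors (bestatin, captopril, L-leucyl-L-leucine) and peptide at 0.1–10,000 nM in 10-fold steps. [3H]cAMP isolated on cation exchange resin and alumina, [14C]cAMP added for recovery, scintillation counted. Efficacy relative to Dyn A-(1-13)NH2. Mean ± SEM, ≥3 assays.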

Kappa-type opioid receptor (Rattus norvegicus), sequence (P34975 whole entry): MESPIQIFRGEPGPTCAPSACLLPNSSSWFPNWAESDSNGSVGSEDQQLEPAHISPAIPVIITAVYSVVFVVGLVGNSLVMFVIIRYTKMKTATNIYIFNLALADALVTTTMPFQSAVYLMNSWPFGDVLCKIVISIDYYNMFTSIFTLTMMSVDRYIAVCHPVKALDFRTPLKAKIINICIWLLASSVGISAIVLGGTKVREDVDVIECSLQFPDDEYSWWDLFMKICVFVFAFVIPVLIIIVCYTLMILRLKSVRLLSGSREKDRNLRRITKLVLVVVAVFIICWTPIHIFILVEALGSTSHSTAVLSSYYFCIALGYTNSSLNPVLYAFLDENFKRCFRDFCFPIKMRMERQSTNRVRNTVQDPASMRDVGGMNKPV

SMILES | inhibition
CC[C@H](C)[C@H](NC(=O)[C@H](CCCN=C(N)N)NC(=O)[C@H](CCCN=C(N)N)NC(=O)[C@H](CC(C)C)NC(=O)[C@H](Cc1ccccc1)NC(=O)CNC(=O)CNC(=O)[C@@H](N)Cc1ccc(O)cc1)C(=O)N[C@@H](CCCN=C(N)N)C(=O)N1CCC[C@H]1C(=O)N[C@@H](CCCCN)C(N)=O | 100%
N=C(N)NCCC[C@@H]1NC(=O)[C@@H](NC(=O)[C@H](Cc2ccccc2)NC(=O)CNC(=O)CNC(=O)[C@@H](N)Cc2ccc(O)cc2)C/C=C\C[C@@H](C(=O)N[C@@H](CCCNC(=N)N)C(=O)N2CCC[C@H]2C(=O)N[C@@H](CCCCN)C(N)=O)NC(=O)[C@H](CCCNC(=N)N)NC1=O | 110%
